{"source": "ChEMBL document CHEMBL3407407", "about": "“New mimetic peptides inhibitors of Αβ aggregation. Molecular guidance for rational drug design” (Eur J Med Chem, 2015)", "key": {"[1]": {"biological_target": "Amyloid-beta precursor protein (Homo sapiens) (UniProt P05067)", "sequence (P05067 whole entry)": "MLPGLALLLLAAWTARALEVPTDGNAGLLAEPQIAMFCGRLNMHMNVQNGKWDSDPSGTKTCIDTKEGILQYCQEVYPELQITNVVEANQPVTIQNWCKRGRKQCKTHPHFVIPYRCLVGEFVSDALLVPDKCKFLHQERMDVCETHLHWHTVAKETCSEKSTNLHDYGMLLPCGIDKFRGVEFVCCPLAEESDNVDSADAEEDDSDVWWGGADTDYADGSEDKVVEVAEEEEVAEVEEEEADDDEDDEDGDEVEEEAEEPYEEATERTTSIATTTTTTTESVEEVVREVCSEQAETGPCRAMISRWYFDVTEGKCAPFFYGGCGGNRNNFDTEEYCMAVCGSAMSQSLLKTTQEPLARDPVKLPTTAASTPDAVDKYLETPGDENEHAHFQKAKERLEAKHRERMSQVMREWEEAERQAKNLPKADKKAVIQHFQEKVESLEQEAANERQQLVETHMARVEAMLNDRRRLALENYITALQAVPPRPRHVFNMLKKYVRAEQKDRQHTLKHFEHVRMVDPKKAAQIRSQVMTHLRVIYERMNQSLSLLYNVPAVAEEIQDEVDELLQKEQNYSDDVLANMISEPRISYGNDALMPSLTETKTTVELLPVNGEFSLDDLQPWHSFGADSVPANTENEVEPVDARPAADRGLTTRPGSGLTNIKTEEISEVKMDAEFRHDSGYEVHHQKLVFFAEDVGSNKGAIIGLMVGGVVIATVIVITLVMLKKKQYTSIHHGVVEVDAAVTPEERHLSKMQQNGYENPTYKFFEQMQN", "assay": "Inhibition of amyloid beta(42) aggregation (unknown origin) at 100 uM after 5 hrs by thioflavin T fluorescence-based kinetic study", "outline": "(§1)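 In situ ThT kinetics. Aβ42 at 25 mM (so in the source) in PBS was incubated at 37 °C in sealed wells with 15 mM ThT and compound at 100 mM (so in the source), diluted 20-fold from DMSO to 5% DMSO. Fluorescence was read at intervals with excitation 450 nm and emission 470–600 nm. Background was corrected for ThT plus vehicle, with or without compound.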"}, "[2]": {"biological_target": "Amyloid-beta precursor protein (Homo sapiens) (UniProt P05067)", "assay": "Inhibition of amyloid beta(42) aggregation (unknown origin) assessed as A11-positive oligomer formation at 100 uM after 0.5 to 70 hrs by kinetic study", "outline": "(§2)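 A11 dot-blot time course. Aβ42 at 25 mM (so in the source) was incubated at 37 °C with compound at 100 mM (so in the source), 5% DMSO vehicle (5% water for the reference). Aliquots were taken at 0.5, 1.5, 5, 20, 30, 55 and 70 h, spotted on nitrocellulose, then probed with A11 and anti-rabbit-HRP. Read-out was chemiluminescence.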"}, "[3]": {"biological_target": "Amyloid-beta precursor protein (Homo sapiens) (UniProt P05067)", "assay": "Inhibition of amyloid beta(42) aggregation (unknown origin) at 100 uM after 7 days by thioflavin T fluorescence method", "outline": "(§3)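 Aβ42 at 25 mM (so in the source) in PBS, concentration set by A280 (ε 1490 M-1 cm-1), incubated quiescent at 37 °C for 7 days with compound (range 0–3200 mM as printed, from DMSO; final DMSO 5%). Samples then mixed with […] for 10 min at room temperature. Excitation 450 nm, emission 470–560 nm. Independent triplicates averaged, buffer+ThT+compound background subtracted.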"}, "[4]": {"biological_target": "Amyloid-beta precursor protein (Homo sapiens) (UniProt P05067)", "assay": "Inhibition of amyloid beta(42) aggregation (unknown origin) at 100 to 3200 uM after 1.5 hrs using anti-amyloid beta antibody DE2B4 by dot blot analysis", "outline": "(§4)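 Aβ42 at 25 mM (so in the source) was incubated quiescent at 37 °C for 1.5 h across a compound concentration range (5% DMSO) and spotted on nitrocellulose. For A11, blots were blocked in PBS/0.2% Tween-20, then taken through A11 (1:4000, Hepes pH 7.0, overnight 4 °C) and anti-rabbit-HRP. For DE2B4 (total Aβ), blots were blocked in PBS-Tween/5% milk, then DE2B4 1:20,000 overnight 4 °C and anti-mouse-HRP. Read-out was chemiluminescence.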"}, "[5]": {"biological_target": "Amyloid-beta precursor protein (Homo sapiens) (UniProt P05067)", "assay": "Inhibition of amyloid beta(42) aggregation (unknown origin) after 7 days by thioflavin T fluorescence method", "outline": "as §3"}, "[6]": {"biological_target": "Amyloid-beta precursor protein (Homo sapiens) (UniProt P05067)", "assay": "Inhibition of amyloid beta(42) aggregation (unknown origin) assessed as A11-positive oligomer formation at 100 uM up to 1.5 hrs by kinetic study", "outline": "as §2"}, "[7]": {"biological_target": "Amyloid-beta precursor protein (Homo sapiens) (UniProt P05067)", "assay": "Inhibition of amyloid beta(42) aggregation (unknown origin) at 100 to 3200 uM after 1.5 hrs using anti-oligomer A11 antibody by dot blot analysis", "outline": "as §4"}, "[8]": {"biological_target": "Amyloid-beta precursor protein (Homo sapiens) (UniProt P05067)", "assay": "Inhibition of amyloid beta(42) aggregation (unknown origin) at 100 uM up to 1.5 hrs by thioflavin T fluorescence-based kinetic study", "outline": "as §1"}, "[9]": {"biological_target": "Amyloid-beta precursor protein (Homo sapiens) (UniProt P05067)", "assay": "Inhibition of amyloid beta(42) aggregation (unknown origin) at 0.78 to 3200 uM after 1.5 hrs using anti-amyloid beta antibody DE2B4 by dot blot analysis", "outline": "as §4"}, "[10]": {"biological_target": "Amyloid-beta precursor protein (Homo sapiens) (UniProt P05067)", "assay": "Inhibition of amyloid beta(42) aggregation (unknown origin) at 100 uM after 7 days by transmission electron microscopy", "outline": "(§5)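 Aβ42 at 25 mM (so in the source) was incubated with compound at 37 °C for 7 days. Aliquots were adsorbed for 1 min onto carbon-coated Formvar copper grids, then blotted, washed and negatively stained for transmission electron microscopy.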"}, "[11]": {"biological_target": "Amyloid-beta precursor protein (Homo sapiens) (UniProt P05067)", "assay": "Inhibition of amyloid beta(42) aggregation (unknown origin) at 0.78 to 3200 uM after 1.5 hrs using anti-oligomer A11 antibody by dot blot analysis", "outline": "as §4"}, "[12]": {"biological_target": "Amyloid-beta precursor protein (Homo sapiens) (UniProt P05067)", "assay": "Inhibition of amyloid beta(42) aggregation (unknown origin) at 100 to 200 uM after 7 days by transmission electron microscopy", "outline": "as §5"}, "[13]": {"biological_target": "Amyloid-beta precursor protein (Homo sapiens) (UniProt P05067)", "assay": "Inhibition of amyloid beta(42) aggregation (unknown origin) at 0.75 to 100 uM after 7 days by thioflavin T fluorescence method", "outline": "as §3"}, "[14]": {"biological_target": "Amyloid-beta precursor protein (Homo sapiens) (UniProt P05067)", "assay": "Inhibition of amyloid beta(42) aggregation (unknown origin) at 3200 uM after 7 days by thioflavin T fluorescence method", "outline": "as §3"}, "[15]": {"biological_target": "Amyloid-beta precursor protein (Homo sapiens) (UniProt P05067)", "assay": "Inhibition of amyloid beta(42) aggregation (unknown origin) at 100 to 3200 uM after 7 days by transmission electron microscopy", "outline": "as §5"}}, "note": "Calls of active or inactive are those of the source. The calls are words filed in the database; no cut-off is given here."}
{"smiles": "O=C(NCCCC[C@H](NC(=O)OCc1ccccc1)C(=O)ON1C(=O)CCC1=O)OCc1ccccc1", "values": [{"measurement": "inhibition", "setting": "[1]", "value": "inactive"}, {"measurement": "inhibition", "setting": "[2]", "value": "Active"}, {"measurement": "inhibition", "setting": "[3]", "value": "Active"}, {"measurement": "inhibition", "setting": "[4]", "value": "Active"}, {"measurement": "inhibition", "setting": "[5]", "value": "Dose-dependent effect"}, {"measurement": "inhibition", "setting": "[6]", "value": "Active"}, {"measurement": "inhibition", "setting": "[7]", "value": "Active"}, {"measurement": "inhibition", "setting": "[8]", "value": "Active"}]}
{"smiles": "O=C(NCCCC[C@H](NC(=O)OCC1c2ccccc2-c2ccccc21)C(=O)O)OCc1ccccc1", "values": [{"measurement": "inhibition", "setting": "[9]", "value": "inactive"}, {"measurement": "inhibition", "setting": "[2]", "value": "inactive"}, {"measurement": "inhibition", "setting": "[10]", "value": "inactive"}, {"measurement": "inhibition", "setting": "[11]", "value": "inactive"}]}
{"smiles": "CC(C)(C)OC(=O)N[C@@H](CCCCNC(=O)OCc1ccccc1)C(=O)ON1C(=O)CCC1=O", "values": [{"measurement": "inhibition", "setting": "[1]", "value": "inactive"}, {"measurement": "inhibition", "setting": "[2]", "value": "Active"}, {"measurement": "inhibition", "setting": "[3]", "value": "Active"}, {"measurement": "inhibition", "setting": "[4]", "value": "Active"}, {"measurement": "inhibition", "setting": "[5]", "value": "Dose-dependent effect"}, {"measurement": "inhibition", "setting": "[6]", "value": "Active"}, {"measurement": "inhibition", "setting": "[7]", "value": "Active"}, {"measurement": "inhibition", "setting": "[8]", "value": "Active"}, {"measurement": "inhibition", "setting": "[12]", "value": "Active"}]}
{"smiles": "O=C(NCCCC[C@H](NC(=O)OCc1ccccc1)C(=O)O)OCc1ccccc1", "values": [{"measurement": "inhibition", "setting": "[9]", "value": "inactive"}, {"measurement": "inhibition", "setting": "[2]", "value": "inactive"}, {"measurement": "inhibition", "setting": "[10]", "value": "inactive"}, {"measurement": "inhibition", "setting": "[13]", "value": "inactive"}, {"measurement": "inhibition", "setting": "[11]", "value": "inactive"}]}
{"smiles": "O[C@H]1[C@H](O)[C@@H](O)[C@H](O)[C@@H](O)[C@@H]1O", "values": [{"measurement": "inhibition", "setting": "[2]", "value": "inactive"}]}
{"smiles": "CNc1ccc(C(=O)N[C@@H](CCCCNC(=O)OCc2ccccc2)C(=O)O)cc1", "values": [{"measurement": "inhibition", "setting": "[2]", "value": "inactive"}, {"measurement": "inhibition", "setting": "[14]", "value": "Active"}, {"measurement": "inhibition", "setting": "[15]", "value": "Active"}, {"measurement": "inhibition", "setting": "[5]", "value": "Dose-dependent effect"}]}
